Results: ChEMBL document CHEMBL1149770, “Synthesis and antimicrobial studies of novel dichlorofluorophenyl containing aminotriazolothiadiazines” (2008)
Converted amounts (≈) assume the structure as drawn.

Tests used:
[1] = tested on: Staphylococcus aureus; assay: Antibacterial activity against Staphylococcus aureus ATCC 25923 after 24 hrs by broth dilution technique; assay type: functional; settings: ATCC 25923, 24 h
How it was run: (§1)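 MIC by broth dilution in nutrient broth with logarithmic serial twofold dilutions of compound. Inoculum approx. 5×10^5 c.f.u actively dividing bacteria. Incubated 24 h at 37 °C, growth monitored visually and spectrophotometrically. MIC taken as the lowest concentration (highest dilution) arresting growth. Ciprofloxacin reference.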

[2] = tested on: Trichophyton mentagrophytes; assay: Antifungal activity against Trichophyton mentagrophytes after 48 hrs […]; assay type: functional
[3] = tested on: Aspergillus fumigatus; assay: Antifungal activity against Aspergillus fumigatus after 48 hrs […]; assay type: functional
[4] = tested on: Candida albicans; assay: Antifungal activity against Candida albicans after 48 hrs […]; assay type: functional
[5] = tested on: Pseudomonas aeruginosa; assay: Antibacterial activity against Pseudomonas aeruginosa ATCC 27853 after 24 hrs by broth dilution technique; assay type: functional; settings: ATCC 27853, 24 h; how it was run: as §1
[6] = tested on: Talaromyces marneffei; assay: Antifungal activity against Penicillium marneffei after 48 hrs […]; assay type: functional
[7] = tested on: Klebsiella pneumoniae; assay: Antibacterial activity against Klebsiella pneumoniae after 24 hrs by broth dilution technique; assay type: functional; how it was run: as §1
[8] = tested on: Escherichia coli; assay: Antibacterial activity against Escherichia coli ATCC 25922 after 24 hrs by broth dilution technique; assay type: functional; settings: ATCC 25922, 24 h; how it was run: as §1
[9] = tested on: Aspergillus flavus; assay: Antifungal activity against Aspergillus flavus after 48 hrs […]; assay type: functional
[10] = tested on: Trichophyton mentagrophytes; assay: Antifungal activity against Trichophyton mentagrophytes assessed as inhibition zone diameter […] by agar dilution method; assay type: functional
How it was run: (§2)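 Compounds in DMSO placed in punched wells on Sabouraud agar (peptone, glucose, agar, pH 5.7) lawned with saline spore suspension. Plates pre-dried 1 h at 37 °C. Controls in triplicate, incubation at 37 °C for 3-4 days, then inhibition zone diameter read in mm. Amphotericin B reference.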

[11] = tested on: Pseudomonas aeruginosa; assay: Antibacterial activity against Pseudomonas aeruginosa ATCC 27853 assessed as inhibition zone diameter after 24 hrs […]; assay type: functional
How it was run: (§3)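 Disc diffusion on nutrient agar. Inoculum 1-2 × 10^7 c.f.u/ml (0.5 McFarland) spread over the plate surface. Sterile 6.25 mm filter-paper discs soaked in a known concentration of compound. Solvent and growth controls included. Plates incubated inverted 24 h at 37 °C, then inhibition zone diameter measured in mm. Ciprofloxacin reference.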

[12] = tested on: Aspergillus fumigatus; assay: Antifungal activity against Aspergillus fumigatus assessed as inhibition zone diameter […] by agar dilution method; assay type: functional; how it was run: as §2
[13] = tested on: Klebsiella pneumoniae; assay: Antibacterial activity against Klebsiella pneumoniae assessed as inhibition zone diameter after 24 hrs […]; assay type: functional; how it was run: as §3
[14] = tested on: Talaromyces marneffei; assay: Antifungal activity against Penicillium marneffei assessed as inhibition zone diameter […] by agar dilution method; assay type: functional; how it was run: as §2
[15] = tested on: Streptococcus pyogenes; assay: Antibacterial activity against Streptococcus pyogenes after 24 hrs by broth dilution technique; assay type: functional; how it was run: as §1
[16] = tested on: Candida albicans; assay: Antifungal activity against Candida albicans assessed as inhibition zone diameter […] by agar dilution method; assay type: functional; how it was run: as §2
[17] = tested on: Streptococcus pyogenes; assay: Antibacterial activity against Streptococcus pyogenes assessed as inhibition zone diameter after 24 hrs by disc diffusion method
[18] = tested on: Staphylococcus aureus; assay: Antibacterial activity against Staphylococcus aureus ATCC 25923 assessed as inhibition zone diameter after 24 hrs […]; assay type: functional; how it was run: as §3
[19] = tested on: Aspergillus flavus; assay: Antifungal activity against Aspergillus flavus assessed as inhibition zone diameter […] by agar dilution method; assay type: functional; how it was run: as §2

Compound | MIC [1] [µg/mL] | MIC [2] [µg/mL] | MIC [3] [µg/mL] | MIC [4] [µg/mL] | MIC [5] [µg/mL] | MIC [6] [µg/mL] | MIC [7] [µg/mL] | MIC [8] [µg/mL] | MIC [9] [µg/mL] | inhibition zone (IZ) [10] [mm] | inhibition zone (IZ) [11] [mm] | inhibition zone (IZ) [12] [mm] | inhibition zone (IZ) [13] [mm] | inhibition zone (IZ) [14] [mm] | MIC [15] [µg/mL] | inhibition zone (IZ) [16] [mm] | inhibition zone (IZ) [17] [mm] | inhibition zone (IZ) [18] [mm] | inhibition zone (IZ) [19] [mm]
CCOc1ccc(NC(=O)CSc2nnc(-c3cc(F)c(Cl)cc3Cl)n2N)cc1 | > 100 | > 100 | > 100 | > 100 | > 100 | > 100 | > 100 | > 100 | > 100 |  |  |  |  |  |  |  |  |  | 
Nn1c(SCC(=O)Nc2cccc(Cl)c2Cl)nnc1-c1cc(F)c(Cl)cc1Cl | > 100 | > 100 | > 100 | > 100 | > 100 | > 100 | > 100 | > 100 | > 100 |  |  |  |  |  |  |  |  |  | 
Cc1cccc(C)c1NC(=O)CSc1nnc(-c2cc(F)c(Cl)cc2Cl)n1N | > 100 | > 100 | > 100 | > 100 | > 100 | > 100 | > 100 | > 100 | > 100 |  |  |  |  |  |  |  |  |  | 
Fc1cc(-c2nnc3n2N=C(Nc2cccc(Cl)c2Cl)CS3)c(Cl)cc1Cl | > 100 | 25 (≈ 54 µM) | 12.5 (≈ 27 µM) | > 100 | 12.5 (≈ 27 µM) | 12.5 (≈ 27 µM) | 12.5 (≈ 27 µM) | 12.5 (≈ 27 µM) | > 100 | 8 | 17 | 11 | 14 | 12 |  |  |  |  | 
Fc1cc(-c2nnc3n2N=C(Nc2c(Cl)cccc2Cl)CS3)c(Cl)cc1Cl | > 100 | 12.5 (≈ 27 µM) | 25 (≈ 54 µM) | 6.25 (≈ 13.5 µM) | > 100 | 25 (≈ 54 µM) | > 100 | 25 (≈ 54 µM) | > 100 | 12 |  | 10 |  | 10 | 12.5 (≈ 27 µM) | 18 | 15 |  | 
Cc1cccc(NC2=Nn3c(nnc3-c3cc(F)c(Cl)cc3Cl)SC2)c1C | 6.25 (≈ 14.8 µM) | > 100 | 12.5 (≈ 29.6 µM) | 25 (≈ 59.2 µM) | 25 (≈ 59.2 µM) | 6.25 (≈ 14.8 µM) | 6.25 (≈ 14.8 µM) | 12.5 (≈ 29.6 µM) | > 100 |  | 12 | 16 | 19 | 18 | 25 (≈ 59.2 µM) | 10 | 10 | 25 | 
Cc1cc(C)c(NC(=O)CSc2nnc(-c3cc(F)c(Cl)cc3Cl)n2N)c(C)c1 | > 100 | 6.25 (≈ 13.8 µM) | 12.5 (≈ 27.5 µM) | 12.5 (≈ 27.5 µM) | > 100 | 12.5 (≈ 27.5 µM) | > 100 | > 100 | 6.25 (≈ 13.8 µM) | 17 |  | 15 |  | 13 |  | 11 |  |  | 23
Nn1c(SCC(=O)Nc2ccc(Cl)cc2Cl)nnc1-c1cc(F)c(Cl)cc1Cl | > 100 | > 100 | > 100 | > 100 | > 100 | > 100 | > 100 | > 100 | > 100 |  |  |  |  |  |  |  |  |  | 
